Experimental data from ChEMBL document CHEMBL1649065, “Solomonsterols A and B from Theonella swinhoei. The first example of C-24 and C-23 sulfated sterols from a marine source endowed with a PXR agonistic activity” (J Med Chem, 2011).
The source made the active and inactive calls. No cut-off for these calls is given here.

What was measured:
RAW264.7 [1] = experiment: Immunomodulatory activity in mouse RAW264.7 cells assessed as inhibition of IL1-beta mRNA expression at 50 uM by RT-PCR analysis; type: functional
How it was run: (§1)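 RAW264.7 macrophages incubated 24 h with 10 and 50 μM plus bacterial LPS; total RNA extracted with TRIZOL, 50 ng template amplified by SYBR Green real-time PCR (0.2 μM each primer, 40 cycles), triplicate reactions; CT normalised to GAPDH, relative expression as 2^-ΔΔCT.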

[2] = target: T1, PXR (nuclear receptor subfamily 1 group I member 2) (Homo sapiens, UniProt O75469); experiment: Transactivation of PXR in human HepG2 cells assessed as induction of luciferase activity at 50 uM by luciferase reporter gene assay relative to control; conditions: read-out: FC
T1 sequence (O75469 whole entry): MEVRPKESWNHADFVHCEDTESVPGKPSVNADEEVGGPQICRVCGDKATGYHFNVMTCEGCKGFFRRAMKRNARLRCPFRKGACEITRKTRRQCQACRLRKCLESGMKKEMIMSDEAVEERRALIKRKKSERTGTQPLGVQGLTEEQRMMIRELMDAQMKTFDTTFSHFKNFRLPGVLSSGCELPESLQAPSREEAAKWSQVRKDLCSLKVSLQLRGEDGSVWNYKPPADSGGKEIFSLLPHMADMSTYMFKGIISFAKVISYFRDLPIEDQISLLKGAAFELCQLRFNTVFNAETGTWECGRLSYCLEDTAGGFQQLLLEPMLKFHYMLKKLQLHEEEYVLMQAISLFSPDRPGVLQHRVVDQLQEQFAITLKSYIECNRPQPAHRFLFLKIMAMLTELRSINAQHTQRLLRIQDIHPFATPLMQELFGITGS

RAW264.7 [3] = experiment: Cytotoxicity against mouse RAW264.7 cells at 10 to 50 uM; type: cell-based; conditions: raw264.7, 50 µM
How it was run: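 Murine macrophages exposed to 10 and 50 μM in presence of bacterial LPS; at end of experiment viability scored by trypan blue exclusion.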

[4] = target: T2, Nuclear receptor subfamily 1 group I member 2 (Homo sapiens, UniProt O75469); experiment: Induction of PXR-mediated MDR1 gene expression in human HepG2 cells at 50 uM by RT-PCR analysis; type: cell-based; conditions: hepg2, 50 µM
T2 sequence (O75469 whole entry): T1 sequence (O75469 whole entry)
How it was run: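 HepG2 hepatocytes treated with compound; mRNA quantified by SYBR Green real-time PCR in triplicate, CT normalised to GAPDH, relative expression computed as 2^-ΔΔCT.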

RAW264.7 [5] = experiment: Immunomodulatory activity in mouse RAW264.7 cells assessed as effect on TNFalpha mRNA expression at 10 to 50 uM by RT-PCR analysis; type: functional, cell-based; how it was run: as §1

| Compound | inhibition at 50 µM (RAW264.7 [1]) [%] | fold induction at 50 µM [2] | Activity (RAW264.7 [3]) | Activity [4] | Activity (RAW264.7 [5]) |
| --- | --- | --- | --- | --- | --- |
| C[C@H](CCCOS(=O)(=O)[O-])[C@H]1CC[C@H]2[C@@H]3CC[C@H]4C[C@H](OS(=O)(=O)[O-])[C@@H](OS(=O)(=O)[O-])C[C@]4(C)[C@H]3CC[C@]12C.[Na+].[Na+].[Na+] [SOLOMONSTEROL A] | 50 | 4 | Non-toxic | Active | inactive |
| C[C@H](CCOS(=O)(=O)[O-])[C@H]1CC[C@H]2[C@@H]3CC[C@H]4C[C@H](OS(=O)(=O)[O-])[C@@H](OS(=O)(=O)[O-])C[C@]4(C)[C@H]3CC[C@]12C.[Na+].[Na+].[Na+] [SOLOMONSTEROL B] | 50 | 4 | Non-toxic | Active | inactive |
